Assay results as given in PMC3170876 (Chemmedchem, 2011).

Legend:
[1] = molecular target: human 11β-HSD1 (Homo sapiens, UniProt P28845); assay: 11β-HSD1 inhibition cellular assay; assay type: cell-based; conditions: for IC50: IC50, human 11β-HSD1, HEK293 cell line transfected with human HSD11B1 gene, mean of three measurements, variance less than 20 %; for inhibition at 1 µM: HEK293, read-out: Percent inhibition
[2] = molecular target: mouse 11β-HSD1 (Mus musculus, UniProt P50172); assay: Inhibition of mouse 11β-HSD1; assay type: cell-based
Sequence of mouse 11β-HSD1 (P50172 whole entry): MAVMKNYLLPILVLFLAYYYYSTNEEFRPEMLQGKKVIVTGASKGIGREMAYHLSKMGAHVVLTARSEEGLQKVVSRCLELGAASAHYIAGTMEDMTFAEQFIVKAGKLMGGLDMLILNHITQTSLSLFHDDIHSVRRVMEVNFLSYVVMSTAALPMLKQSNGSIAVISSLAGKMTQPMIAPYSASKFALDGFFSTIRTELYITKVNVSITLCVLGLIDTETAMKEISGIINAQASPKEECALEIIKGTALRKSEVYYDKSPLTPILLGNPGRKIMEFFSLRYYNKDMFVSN

[3] = molecular target: T1, human 11β-HSD2 (Homo sapiens, UniProt P80365); assay: Selectivity: inhibition of human 11β-HSD2; assay type: cell-based; conditions: at a concentration of 10 μM (data not shown)
T1 sequence (P80365 1-405): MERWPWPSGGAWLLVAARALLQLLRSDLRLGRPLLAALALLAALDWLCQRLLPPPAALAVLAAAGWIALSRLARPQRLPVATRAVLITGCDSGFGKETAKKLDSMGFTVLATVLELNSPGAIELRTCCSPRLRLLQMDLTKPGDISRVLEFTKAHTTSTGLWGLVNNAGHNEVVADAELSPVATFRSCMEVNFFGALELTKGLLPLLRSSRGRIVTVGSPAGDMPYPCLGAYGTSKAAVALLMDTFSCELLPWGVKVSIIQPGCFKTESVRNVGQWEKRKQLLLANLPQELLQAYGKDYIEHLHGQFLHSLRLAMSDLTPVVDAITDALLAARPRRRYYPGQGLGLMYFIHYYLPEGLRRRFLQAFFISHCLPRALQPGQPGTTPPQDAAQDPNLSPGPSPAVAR

[4] = molecular target: T2, 17β-HSD1 (Homo sapiens, UniProt P14061); assay: Selectivity: inhibition of 17β-HSD1; conditions: at a concentration of 10 μM (data not shown)
T2 sequence (P14061 1-328): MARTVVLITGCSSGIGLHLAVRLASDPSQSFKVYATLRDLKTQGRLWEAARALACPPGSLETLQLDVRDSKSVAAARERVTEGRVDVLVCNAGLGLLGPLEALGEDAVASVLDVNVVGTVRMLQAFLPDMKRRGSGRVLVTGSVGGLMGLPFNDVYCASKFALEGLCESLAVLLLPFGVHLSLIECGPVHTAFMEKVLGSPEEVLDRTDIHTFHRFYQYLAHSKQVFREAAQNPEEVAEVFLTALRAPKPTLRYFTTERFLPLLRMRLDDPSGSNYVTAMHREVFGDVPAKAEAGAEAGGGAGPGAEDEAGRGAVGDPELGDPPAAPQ

[5] = Membrane permeability in the Caco-2 cell model; assay type: in vitro ADME; conditions: human
Method in brief: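 Caco-2 monolayer permeability. Test compound was applied at 20 μm, and the apparent permeability coefficient (Papp) was determined in the apical-to-basolateral direction.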

Sequence of human 11β-HSD1 (P28845 whole entry): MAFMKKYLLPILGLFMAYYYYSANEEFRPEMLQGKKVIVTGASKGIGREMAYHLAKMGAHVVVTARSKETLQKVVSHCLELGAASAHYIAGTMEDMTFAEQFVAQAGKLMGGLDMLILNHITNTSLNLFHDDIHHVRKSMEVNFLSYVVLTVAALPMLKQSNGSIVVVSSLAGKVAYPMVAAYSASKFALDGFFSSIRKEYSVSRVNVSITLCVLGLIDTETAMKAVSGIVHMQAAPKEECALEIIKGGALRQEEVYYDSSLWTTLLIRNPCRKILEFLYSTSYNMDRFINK

| Structure (SMILES) | IC50 [1] | melting point | further results |
| --- | --- | --- | --- |
| O=C(COCc1cccs1)C12CC3CC(CC(C3)C1)C2 [Compound 6, 1-(Adamantan-1-yl)-2-(thiophen-2-ylmethoxy)ethanone] | 0.41 µM | 57 to 58 °C | – |
| O=C(COCc1ccsc1)C12CC3CC(CC(C3)C1)C2 [Compound 7, 1-(Adamantan-1-yl)-2-(thiophen-3-ylmethoxy)ethanone] | 0.28 µM | 58 to 60 °C | – |
| O=C(COCc1nccs1)C12CC3CC(CC(C3)C1)C2 [Compound 8, 1-(Adamantan-1-yl)-2-(1,3-thiazol-2-ylmethoxy)ethanone] | 0.041 µM | 89 to 91 °C | IC50 [2]: 0.018 µM |
| Cc1csc(COCC(=O)C23CC4CC(CC(C4)C2)C3)n1 [Compound 9, 1-(Adamantan-1-yl)-2-[(4-methyl-1,3-thiazol-2-yl)methoxy]ethanone] | – | 77 to 80 °C | – |
| O=C(CSCc1cccs1)C12CC3CC(CC(C3)C1)C2 [Compound 10, 1-(Adamantan-1-yl)-2-(thiophen-2-ylmethylsulfanyl)ethanone] | 0.143 µM | – | – |
| O=C(CSCc1ccco1)C12CC3CC(CC(C3)C1)C2 [Compound 11, 1-(Adamantan-1-yl)-2-(furan-2-ylmethylsulfanyl)-ethanone] | 0.163 µM | – | – |
| O=C(CSCc1nccs1)C12CC3CC(CC(C3)C1)C2 [Compound 12, 1-(Adamantan-1-yl)-2-[(1,3-thiazol-2-ylmethyl)sulfanyl]ethanone] | 0.244 µM | 55 to 58 °C | – |
| Cc1csc(CSCC(=O)C23CC4CC(CC(C4)C2)C3)n1 [Compound 13, 1-(Adamantan-1-yl)-2-{[(4-methyl-1,3-thiazol-2-yl)methyl]sulfanyl}ethanone] | 0.327 µM | – | – |
| O=C(C[S+]([O-])Cc1ccco1)C12CC3CC(CC(C3)C1)C2 (stereo not shown) [Compound 15, 1-(Adamantan-1-yl)-2-(furan-2-ylmethanesulfinyl)ethanone] | 0.041 µM | 75 to 79 °C | IC50 [2]: 0.038 µM |
| COC(=O)c1ccc(CSCC(=O)C23CC4CC(CC(C4)C2)C3)o1 [Compound 18, Methyl 5-({[2-(adamantan-1-yl)-2-oxoethyl]sulfanyl}methyl)furan-2-carboxylate] | 0.264 µM | – | – |
| O=C(O)c1ccc(CSCC(=O)C23CC4CC(CC(C4)C2)C3)o1 [Compound 19, 5-(((2-(Adamantan-1-yl)-2-oxoethyl)thio)methyl)furan-2-carboxylic acid] | – | – | inhibition at 1 µM [1]: 67% |
| CN(C)C(=O)c1ccc(CSCC(=O)C23CC4CC(CC(C4)C2)C3)o1 [Compound 20, 5-({[2-(Adamantan-1-yl)-2-oxoethyl]sulfanyl}methyl)-N,N-dimethylfuran-2-carboxamide] | 0.153 µM | – | – |
| O=C(CSc1cccs1)C12CC3CC(CC(C3)C1)C2 [Compound 26, 1-(Adamantan-1-yl)-2-(thiophen-2-ylsulfanyl)-ethanone] | 0.101 µM | 69 to 72 °C | – |
| Cn1ccnc1SCC(=O)C12CC3CC(CC(C3)C1)C2 [Compound 27, 1-(Adamantan-1-yl)-2-(1-methyl-1H-imidazol-2-ylsulfanyl)-ethanone] | 0.093 µM | 65 to 69 °C | – |
| Cc1nnc(SCC(=O)C23CC4CC(CC(C4)C2)C3)s1 [Compound 29, 1-(Adamantan-1-yl)-2-(5-methyl-[1,3,4]thiadiazol-2-ylsulfanyl)-ethanone] | – | 102 to 105 °C | – |
| Cn1ccnc1[S+]([O-])CC(=O)C12CC3CC(CC(C3)C1)C2 (stereo not shown) [Compound 31, 1-(Adamantan-1-yl)-2-(1-methyl-1H-imidazole-2-sulfinyl)ethanone] | 0.048 µM | 86 to 89 °C | IC50 [2]: 0.121 µM; inhibition against human 11β-HSD2 [3]: inactive; inhibition against 17β-HSD1 [4]: inactive; Papp A→B at 20 μM [5]: 440 nm/s |
| Cn1cnnc1[S+]([O-])CC(=O)C12CC3CC(CC(C3)C1)C2 (stereo not shown) [Compound 32, 1-(Adamantan-1-yl)-2-(4-methyl-4H-[1,2,4]triazole-3-sulfinyl)ethanone] | 0.027 µM | 124.5 to 127 °C | IC50 [2]: 3.08 µM |

| Structure (SMILES) | IC50 [1] | melting point | further results |
| --- | --- | --- | --- |
| Cc1nnc([S+]([O-])CC(=O)C23CC4CC(CC(C4)C2)C3)s1 (stereo not shown) [Compound 33, 1-(Adamantan-1-yl)-2-(5-methyl-[1,3,4]thiadiazole-2-sulfinyl)ethanone] | 0.026 µM | 127 to 129 °C | IC50 [2]: 0.044 µM |
| Cn1ccnc1S(=O)(=O)CC(=O)C12CC3CC(CC(C3)C1)C2 [Compound 35, 1-(Adamantan-1-yl)-2-(1-methyl-1H-imidazole-2-sulfonyl)ethanone] | 0.062 µM | 124 to 125 °C | – |
| Cn1cnnc1S(=O)(=O)CC(=O)C12CC3CC(CC(C3)C1)C2 [Compound 36, 1-(Adamantan-1-yl)-2-(4-methyl-4H-[1,2,4]triazole-3-sulfonyl)ethanone] | 0.095 µM | 149 to 150 °C | – |
| Cc1nnc(SCC(=O)C23CC4CC(CC(C4)C2)C3)n1C [Compound 38, 1-(Adamantan-1-yl)-2-[(4,5-dimethyl-1,2,4-triazol-3-yl)sulfanyl]ethanone] | 0.036 µM | – | IC50 [2]: 0.248 µM; inhibition against human 11β-HSD2 [3]: inactive; inhibition against 17β-HSD1 [4]: inactive |
| Cc1nnc(SCC(=O)C23CC4CC(CC(C4)C2)C3)n1C(C)C [Compound 39, 1-(Adamantan-1-yl)-2-{[5-methyl-4-(propan-2-yl)-4H-1,2,4-triazol-3-yl]sulfanyl}ethanone] | 0.137 µM | – | – |
| Cn1c(SCC(=O)C23CC4CC(CC(C4)C2)C3)nnc1C1CC1 [Compound 40, 1-(Adamantan-1-yl)-2-[(5-cyclopropyl-4-methyl-4H-1,2,4-triazol-3-yl)sulfanyl]ethanone] | 0.129 µM | – | – |
| COCc1nnc(SCC(=O)C23CC4CC(CC(C4)C2)C3)n1C [Compound 41, 1-(Adamantan-1-yl)-2-{[5-(methoxymethyl)-4-methyl-4H-1,2,4-triazol-3-yl]sulfanyl}ethanone] | 0.153 µM | – | – |
| COC(=O)Cc1nnc(SCC(=O)C23CC4CC(CC(C4)C2)C3)n1C [Compound 42, Methyl 2-(5-{[2-(adamantan-1-yl)-2-oxoethyl]sulfanyl}-4-methyl-4H-1,2,4-triazol-3-yl)acetate] | 0.097 µM | – | – |
| O=C(CSc1nnc(C2CC2)n1C1CC1)C12CC3CC(CC(C3)C1)C2 [Compound 43, 1-(Adamantan-1-yl)-2-[(4,5-dicyclopropyl-4H-1,2,4-triazol-3-yl)sulfanyl]ethanone] | 1.86 µM | 117 to 119 °C | – |
| Cn1c(SCC(=O)C23CC4CC(CC(C4)C2)C3)nnc1-c1cccs1 [Compound 44, 1-(Adamantan-1-yl)-2-{[4-methyl-5-(thiophen-2-yl)-4H-1,2,4-triazol-3-yl]sulfanyl}ethanone] | 5.87 µM | 156 to 157 °C | – |
| CN(C)c1nnc(SCC(=O)C23CC4CC(CC(C4)C2)C3)s1 [Compound 45, 1-(Adamantan-1-yl)-2-{[5-(dimethylamino)-1,3,4-thiadiazol-2-yl]sulfanyl}ethanone] | 4 µM | – | – |
| CSc1nnc(SCC(=O)C23CC4CC(CC(C4)C2)C3)s1 [Compound 46, 1-(Adamantan-1-yl)-2-{[5-(methylsulfanyl)-1,3,4-thiadiazol-2-yl]sulfanyl}ethanone] | 0.306 µM | 133.5 to 135 °C | – |
| CCSc1nnc(SCC(=O)C23CC4CC(CC(C4)C2)C3)s1 [Compound 47, 1-(Adamantan-1-yl)-2-{[5-(ethylsulfanyl)-1,3,4-thiadiazol-2-yl]sulfanyl}ethanone] | – | – | inhibition at 1 µM [1]: 68% |
| Nc1nnc(SCC(=O)C23CC4CC(CC(C4)C2)C3)s1 [Compound 48, 1-(Adamantan-1-yl)-2-[(5-amino-1,3,4-thiadiazol-2-yl)sulfanyl]ethanone] | 0.071 µM | 198 to 199 °C | – |
| Nc1nnc(S(=O)(=O)CC(=O)C23CC4CC(CC(C4)C2)C3)s1 [Compound 49, 1-(Adamantan-1-yl)-2-(5-amino-1,3,4-thiadiazole-2-sulfonyl)ethanone] | 1.79 µM | 202 to 204 °C | – |
| CC(=O)Nc1nnc(SCC(=O)C23CC4CC(CC(C4)C2)C3)s1 [Compound 50, N-(5-{[2-(Adamantan-1-yl)-2-oxoethyl]sulfanyl}-1,3,4-thiadiazol-2-yl)acetamide] | 0.848 µM | – | – |
